Laboratory results as given in PubChem BioAssay AID504859 (Broad Institute, 2011).
Calls of active or inactive are those of the source.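 How the source made its calls: active means tumorsphere count inhibition of at least 15% in the mean or in any single replicate; inactive means the rest.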

Test system: SUM159 tumorsphere formation, imaging, 9 days
Assay: inhibition of SUM159 tumorsphere formation, confirmation, orthogonal assay for breast cancer stem cell project, imaging, single point, dry powder, set 2 (AID 504859)
Settings: at 20 µM; hits give high values
Procedure, shortened: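 Material: SUM159 breast cancer cells forming tumorspheres | Amount: 1000 cells per well | Schedule: Culture incubation at 37 °C under 5% CO2 | Technique: 2x transmitted-light imaging, 9 sites | Format: Low-attachment multiwell plate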

Row | SMILES | inhibition
1 | O=C(/C=C/c1ccc(Cl)c(Cl)c1)NC1=NCCS1 | 2.48% (inactive)
2 | Cc1ccc(/C=C/C(=O)NC2=NCCS2)cc1 | -19.9% (inactive)
3 | Cc1csc(NC(=O)c2ccc(COc3cccc(OC(F)(F)F)c3)o2)n1 | -1.1% (inactive)
4 | COc1ccc(/C=C/C(=O)NC2=NCCS2)c(OC)c1 | 3.49% (inactive)
5 | Cc1csc(NC(=O)c2ccc(COc3ccccc3)o2)n1 | 19.1%
6 | O=C(/C=C/c1ccc(-c2ccccc2)cc1)NC1=NCCS1 | 20.5%
7 | CCc1ccc(/C=C/C(=O)NC2=NCCS2)cc1 | 0.128% (inactive)
8 | O=C(NC1CCCC1)c1ccc(COc2ccccc2)o1 | 11% (inactive)
9 | Cc1csc(NC(=O)c2ccc(COc3ccccc3F)o2)n1 | 1.67% (inactive)
10 | Cc1csc(NC(=O)c2ccc(COc3cccc(Cl)c3)o2)n1 | 5.07% (inactive)
11 | CC(C)c1ccc(/C=C/C(=O)NC2=NCCS2)cc1 | 15.4%
